According to ChEMBL document CHEMBL2375233, “Cytotoxic phorbol esters of Croton tiglium” (J Nat Prod, 2013):

Test system: SNU-387
Assay: Cytotoxicity against human SNU387 cells after 48 hrs by MTT assay
Assay type: functional, cell-based
Conditions: SNU-387, 48 h
How it was run: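 SNU387 hepatoma cells (Shanghai Cell Bank) grown in RPMI1640 with 10% FBS, seeded in 96-well plates and exposed to test compounds at various concentrations for 48 h. Viability read by MTT, absorbance at 570 nm. IC50 calculated from concentration-response; samples assayed in triplicate, paclitaxel as positive control.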

Row | Structure (SMILES) | IC50 [µM]
1 | CCCCCCCCCCCCCC(=O)O[C@@H]1[C@@H](C)[C@@]2(O)[C@@H](C=C(CO)C[C@]3(O)C(=O)C(C)=C[C@@H]23)[C@@H]2C(C)(C)[C@]12OC(C)=O [PHORBOL MYRISTATE ACETATE] | > 10
2 | CCCCCCCCCCCC(=O)O[C@@]12[C@H](OC(=O)C(C)CC)[C@@H](C)[C@@]3(O)[C@@H](C=C(CO)C[C@]4(O)C(=O)C(C)=C[C@@H]34)[C@@H]1C2(C)C (stereo not given in full) | > 10
3 | C/C=C(\C)C(=O)O[C@@]12[C@H](OC(=O)C(C)CC)[C@@H](C)[C@@]3(O)[C@@H](C=C(CO)C[C@]4(O)C(=O)C(C)=C[C@@H]34)[C@@H]1C2(C)C (stereo not given in full) | > 10
4 | C/C=C(\C)C(=O)O[C@@H]1[C@@H](C)[C@]2(O)[C@@H]3C=C(C)C(=O)[C@@H]3CC(CO)=C[C@H]2[C@@H]2C(C)(C)[C@]12OC(=O)CCCCCCCCC | > 10
5 | C/C=C(\C)C(=O)O[C@@H]1[C@@H](C)[C@]2(O)[C@@H]3C=C(C)C(=O)[C@@H]3CC(CO)=C[C@H]2[C@@H]2C(C)(C)[C@]12OC(=O)Cc1ccccc1 | > 10
6 | C/C=C(\C)C(=O)O[C@@H]1[C@@H](C)[C@]2(O)[C@@H]3C=C(C)C(=O)[C@@H]3CC(CO)=C[C@H]2[C@@H]2C(C)(C)[C@]12OC(C)=O | > 10
7 | C/C=C(\C)C(=O)O[C@@H]1[C@@H](C)[C@]2(O)[C@@H]3C=C(C)C(=O)[C@@H]3CC(CO)=C[C@H]2[C@@H]2C(C)(C)[C@]12OC(=O)C(C)C | > 10
8 | CCCCCCCC/C=C\CCCCCCCC(=O)OCC1=C[C@H]2[C@@H]3C(C)(C)[C@]3(OC(C)=O)[C@H](O)[C@@H](C)[C@]2(O)[C@@H]2C=C(C)C(=O)[C@@]2(O)C1 | 1.2
9 | CCCCCCCCCC(=O)O[C@@]12[C@H](OC(C)=O)[C@@H](C)[C@@]3(O)[C@@H](C=C(CO)C[C@]4(O)C(=O)C(C)=C[C@@H]34)[C@@H]1C2(C)C | > 10
10 | C/C=C(\C)C(=O)O[C@@H]1[C@@H](C)[C@@]2(O)[C@@H](C=C(CO)C[C@]3(O)C(=O)C(C)=C[C@@H]23)[C@@H]2C(C)(C)[C@]12OC(=O)C(C)CC (stereo not given in full) | 8.7
11 | C/C=C(\C)C(=O)O[C@@H]1[C@@H](C)[C@@]2(O)[C@@H](C=C(CO)C[C@]3(O)C(=O)C(C)=C[C@@H]23)[C@@H]2C(C)(C)[C@]12OC(=O)C(C)C | > 10
12 | C/C=C(\C)C(=O)O[C@@H]1[C@@H](C)[C@]2(O)[C@@H]3C=C(C)C(=O)[C@@H]3CC(CO)=C[C@H]2[C@@H]2C(C)(C)[C@]12OC(=O)C(C)CC (stereo not given in full) | > 10
13 | CCCCC/C=C\C/C=C\CCCCCCCC(=O)OCC1=C[C@H]2[C@@H]3C(C)(C)[C@]3(OC(C)=O)[C@H](O)[C@@H](C)[C@]2(O)[C@@H]2C=C(C)C(=O)[C@@]2(O)C1 | 3.4
14 | CC(=O)O[C@H]1C(=O)[C@@]2(C)[C@H]([C@H](OC(=O)c3ccccc3)[C@]3(O)C[C@H](OC(=O)[C@H](O)[C@@H](NC(=O)c4ccccc4)c4ccccc4)C(C)=C1C3(C)C)[C@]1(OC(C)=O)CO[C@@H]1C[C@@H]2O [PACLITAXEL] | 0.27
15 | CCCCC/C=C\C/C=C\CCCCCCCC(=O)OCC1=C[C@H]2[C@@H]3C(C)(C)[C@]3(OC(C)=O)[C@H](O)[C@@H](C)[C@]2(O)[C@@H]2C=C(C)C(=O)[C@@H]2C1 | 8.1
16 | CCCCCCCC/C=C\CCCCCCCC(=O)OCC1=C[C@H]2[C@@H]3C(C)(C)[C@]3(OC(C)=O)[C@H](O)[C@@H](C)[C@]2(O)[C@@H]2C=C(C)C(=O)[C@@H]2C1 | 6.6
17 | CCC(C)C(=O)O[C@@H]1[C@@H](C)[C@@]2(O)[C@@H](C=C(CO)C[C@]3(O)C(=O)C(C)=C[C@@H]23)[C@@H]2C(C)(C)[C@]12OC(=O)C(C)C (stereo not given in full) | > 10
18 | CCCCCCCCCCCCCCCC(=O)O[C@@H]1[C@@H](C)[C@@]2(O)[C@@H](C=C(CO)C[C@]3(O)C(=O)C(C)=C[C@@H]23)[C@@H]2C(C)(C)[C@]12OC(C)=O | > 10
19 | CCCCCCCCCCCC(=O)O[C@@]12[C@H](OC(C)=O)[C@@H](C)[C@@]3(O)[C@@H](C=C(CO)C[C@]4(O)C(=O)C(C)=C[C@@H]34)[C@@H]1C2(C)C | > 10
20 | C/C=C(\C)C(=O)O[C@@H]1[C@@H](C)[C@@]2(O)[C@@H](C=C(CO)C[C@]3(O)C(=O)C(C)=C[C@@H]23)[C@@H]2C(C)(C)[C@]12OC(=O)CC | > 10.2
